Activity calls are given as the source filed them. The calls are words filed in the database; no cut-off is given here.
Assays:
[1] = molecular target: Genome polyprotein (dengue virus type 2) (UniProt P29990); experiment: Inhibition of DENV NS2B-NS3 protease assessed as fluorescence emission using benzoyl-Nle-Lys-Arg-Arg-AMC as substrate at 150 nM preincubated with enzyme for 60 min followed by substrate addition and measured for 15 min by fluorimetric assay
Summary of the method: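 The substrate is cleaved to release fluorescent AMC, and fluorescence intensity is the read-out. Percent inhibition is taken from triplicate measurements at 150 nM compound.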

Genome polyprotein [2] = molecular target: T1, Genome polyprotein (dengue virus type 2, UniProt P29990); experiment: Inhibition of DENV NS2B-NS3 protease assessed as fluorescence emission using benzoyl-Nle-Lys-Arg-Arg-AMC as substrate preincubated with enzyme for 60 min followed by substrate addition and measured for 15 min by fluorimetric assay
Summary of the method: (§1)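 Fluorometric protease assay reading the fluorescence of product released from benzoyl-Nle-Lys-Arg-Arg-AMC cleavage, with aprotinin as a positive control. Percent inhibition was taken from triplicate measurements at 150 nM inhibitor. IC50 values were determined by a similar method for selected compounds.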

Genome polyprotein [3] = molecular target: T1, Genome polyprotein; experiment: Inhibition of DENV2 NS2B-NS3 protease expressed in Escherichia coli assessed as fluorescence emission using Bz-nKRR-AMC as substrate by microplate reader assay; summary of the method: as §1
Genome polyprotein [4] = molecular target: T1, Genome polyprotein; experiment: Binding affinity to DENV NS2B-NS3 protease assessed as inhibition constant using benzoyl-Nle-Lys-Arg-Arg-AMC as substrate incubated for 60 min by measuring fluorescence intensity
Summary of the method: (§2)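 Time-dependent inactivation of DENV NS2B-NS3 protease was followed by fluorescence from cleavage of benzoyl-Nle-Lys-Arg-Arg-AMC at several inhibitor concentrations. kobs values were obtained at each concentration and plotted against inhibitor concentration to derive kinact, Ki and the second-order rate constant kinact/Ki.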

[5] = molecular target: Genome polyprotein (dengue virus type 2) (UniProt P29990); experiment: Inhibition of DENV NS2B-NS3 protease assessed as fluorescence emission using benzoyl-Nle-Lys-Arg-Arg-AMC as substrate at 1.4 to 16.7 uM by fluorimetric assay; details: dose 1.4-16.7 µM, time min <=60, TDE = time-dependent effect
[6] = molecular target: Genome polyprotein (dengue virus type 2) (UniProt P29990); experiment: Inhibition of DENV NS2B-NS3 protease assessed as inactivation constant using benzoyl-Nle-Lys-Arg-Arg-AMC as substrate incubated for 60 min by measuring fluorescence intensity; summary of the method: as §2
[7] = molecular target: Genome polyprotein (dengue virus type 2) (UniProt P29990); experiment: Inhibition of DENV NS2B-NS3 protease assessed as ratio of Kinact/Ki using benzoyl-Nle-Lys-Arg-Arg-AMC as substrate incubated for 60 min by measuring fluorescence intensity; summary of the method: as §2
BHK-21 [8] = experiment: Cytoprotective activity against DENV infected hamster BHK-21 cells assessed as cell survival rate at 5 uM incubated for 5 days measured by CCK-8 assay; type: functional, cell-based; details: Mesocricetus auratus, time 5.0 day
Summary of the method: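 BHK-21 cells are infected with DENV and treated with compound at 5 μM. Cell viability is read by CCK-8. Survival rate is compared against the virus-infection control.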

BHK-21 [9] = experiment: Cytotoxicity against DENV infected hamster BHK-21 cells assessed as cell survival rate at 5 uM incubated for 5 days measured by CCK-8 assay; type: toxicity, cell-based, Mesocricetus auratus; details: bhk-21, 120 h, time 5 day

Compound | inhibition [1] [%] | other results
CC(C)(C)c1ccc(S(=O)(=O)n2nc(OC(=O)c3ccc(-c4ccccc4)cc3)cc2N)cc1 | 59.8 | 
COc1ccc(C(=O)Oc2cc(N)n(S(=O)(=O)c3ccc(C(F)(F)F)cc3)n2)cc1 | 16.1 | 
Nc1ccc(C(=O)Oc2cc(N)n(S(=O)(=O)c3ccc(C(F)(F)F)cc3)n2)cc1 | 52.6 | 
Nc1ccc(C(=O)Oc2cc(N)n(S(=O)(=O)c3ccc(Br)cc3)n2)cc1 | 100 | IC50 (Genome polyprotein [2]): 74 nM
CCOc1ccc(S(=O)(=O)n2nc(OC(=O)c3ccc(N)cc3)cc2N)cc1 | 71.9 | 
Nc1ccc(C(=O)Oc2cc(N)n(S(=O)(=O)c3ccc(Oc4ccccc4)cc3)n2)cc1 | 100 | IC50 (Genome polyprotein [2]): 9 nM
Nc1ccc(C(=O)Oc2cc(N)n(S(=O)(=O)c3ccccc3)n2)cc1 | 76.4 | 
Cc1ccc(C(=O)Oc2cc(N)n(S(=O)(=O)c3ccc(C(F)(F)F)cc3)n2)cc1 | 19.3 | 
Nc1ccc(C(=O)Oc2cc(N)n(S(=O)(=O)c3ccc(Cl)cc3)n2)cc1 | 85.6 | 
Nc1cc(OC(=O)c2ccc(-c3ccccc3)cc2)nn1S(=O)(=O)c1ccc(C(F)(F)F)cc1 | 41.2 | 
COc1ccc(S(=O)(=O)n2nc(OC(=O)c3ccc(-c4ccccc4)cc3)cc2N)cc1 | 59.7 | IC50 (Genome polyprotein [3]): 500 nM; Ki (Genome polyprotein [4]): 7250 nM; inhibition [5]: Tde; Kinact [6]: 1.13 10^-3/s; Ratio [7]: 156; IC50 (Genome polyprotein [2]): 500 nM
Cc1ccc(C(=O)Oc2cc(N)n(S(=O)(=O)c3ccc(Oc4ccccc4)cc3)n2)cc1 | 81 | 
Nc1cc(OC(=O)c2ccc(-c3ccccc3)cc2)nn1S(=O)(=O)c1ccccc1 | 100 | IC50 (Genome polyprotein [2]): 12 nM
COc1ccc(C(=O)Oc2cc(N)n(S(=O)(=O)c3ccc(Oc4ccccc4)cc3)n2)cc1 | 76.7 | 
Nc1ccc(C(=O)Oc2cc(N)n(S(=O)(=O)c3ccc(F)cc3)n2)cc1 | 87.8 | 
COc1ccc(S(=O)(=O)n2nc(OC(=O)c3ccc(N)cc3)cc2N)cc1 | 68.5 | 
CCOc1ccc(S(=O)(=O)n2nc(OC(=O)c3ccc(-c4ccccc4)cc3)cc2N)cc1 | 100 | Activity (BHK-21 [8]): Active; Ki (Genome polyprotein [4]): 665 nM; inhibition [5]: Tde; Kinact [6]: 1.05 10^-3/s; Ratio [7]: 1580; IC50 (Genome polyprotein [2]): 6 nM; Activity (BHK-21 [9]): Non-Toxic
CCOc1ccc(S(=O)(=O)n2nc(OC(=O)c3ccc(C)cc3)cc2N)cc1 | 42.1 | 
Nc1cc(OC(=O)c2ccc([N+](=O)[O-])cc2)nn1S(=O)(=O)c1ccc(Br)cc1 | 17.3 | 
CC(C)(C)c1ccc(S(=O)(=O)n2nc(OC(=O)c3ccc([N+](=O)[O-])cc3)cc2N)cc1 | 20.4 | 
Nc1cc(OC(=O)c2ccc(-c3ccccc3)cc2)nn1S(=O)(=O)c1ccc(Oc2ccccc2)cc1 | 95 | 
Nc1cc(OC(=O)c2ccc([N+](=O)[O-])cc2)nn1S(=O)(=O)c1ccccc1 | 27.3 | 
CC(C)(C)c1ccc(S(=O)(=O)n2nc(OC(=O)c3ccc(N)cc3)cc2N)cc1 | 88.1 | 
Nc1cc(OC(=O)c2ccc([N+](=O)[O-])cc2)nn1S(=O)(=O)c1ccc(Cl)cc1 | 13.2 | 
CCOc1ccc(S(=O)(=O)n2nc(OC(=O)c3ccc([N+](=O)[O-])cc3)cc2N)cc1 | 32.6 | 
Nc1cc(OC(=O)c2ccc([N+](=O)[O-])cc2)nn1S(=O)(=O)c1ccc(C(F)(F)F)cc1 | 22 | 
Nc1cc(OC(=O)c2ccc([N+](=O)[O-])cc2)nn1S(=O)(=O)c1ccc(Oc2ccccc2)cc1 | 64.3 | 
CCOc1ccc(S(=O)(=O)n2nc(OC(=O)c3ccc(OC)cc3)cc2N)cc1 | 43.6 | 

From ChEMBL document CHEMBL5038677, “Identification and In Silico Binding Study of a Highly Potent DENV NS2B-NS3 Covalent Inhibitor” (ACS Med Chem Lett, 2022)
